Assay results reported in ChEMBL document CHEMBL1150594, “Suberosols A-D, four new sesquiterpenes with beta-caryophyllene skeletons from a Taiwanese gorgonian coral Subergorgia suberosa” (2002).
Converted amounts (≈) assume the structure as drawn.

Experiments:
Assay type in all cases: functional
Conditions in all cases: read-out: ED50 (the source's name)
A549 = assay: Cytotoxicity against human A549 cells by MTT assay
Summary of the method: (§1)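 Growth inhibition of cancer cells read by a modified MTT colorimetric method, following a previously described procedure. P-388 cells were obtained from an academic laboratory; A549 and HT-29 cells came from the American Type Culture Collection.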

P388 = assay: Cytotoxicity against mouse P388 cells by MTT assay; summary of the method: as §1
HT-29 = assay: Cytotoxicity against human HT-29 cells by MTT assay; summary of the method: as §1

SMILES	EC50 (A549)	EC50 (P388)	EC50 (HT-29)
C=C1CC/C=C(\C)C(=O)C[C@@H]2[C@@H]1CC2(C)C [BUDDLEDIN C]	3.8 µg/mL (≈ 17.4 µM)	4.6 µg/mL (≈ 21.1 µM)	3.6 µg/mL (≈ 16.5 µM)
C=C1CC/C=C(/C)C(=O)C[C@@H]2[C@@H]1CC2(C)C [BUDDLEDIN D]	8.9 µg/mL (≈ 40.8 µM)	6.3 µg/mL (≈ 28.9 µM)	6.6 µg/mL (≈ 30.2 µM)
C=C1CC[C@H]2O[C@]2(C)[C@@H](O)C[C@@H]2[C@@H]1CC2(C)C [SUBEROSOL A]	> 50 µg/mL	3.8 µg/mL (≈ 16.1 µM)	> 50 µg/mL
C=C1CC[C@H]2O[C@]2(C)[C@H](O)C[C@@H]2[C@@H]1CC2(C)C [SUBEROSOL B]	> 50 µg/mL	7.4 µg/mL (≈ 31.3 µM)	> 50 µg/mL
C=C1CC/C=C(\C)[C@H](O)C[C@@H]2[C@@H]1CC2(C)C [SUBEROSOL C]	5.6 µg/mL (≈ 25.4 µM)	2.1 µg/mL (≈ 9.53 µM)	2.3 µg/mL (≈ 10.4 µM)
C=C1CC/C=C(/C)[C@@H](O)C[C@@H]2[C@@H]1CC2(C)C [SUBEROSOL D]	4.2 µg/mL (≈ 19.1 µM)	3.3 µg/mL (≈ 15 µM)	3.8 µg/mL (≈ 17.2 µM)
